According to ChEMBL document CHEMBL4819003, “Optimization of novel oxidative DIMs as Nur77 modulators of the Nur77-Bcl-2 apoptotic pathway” (Eur J Med Chem, 2021):
Each block holds one molecule with its values, some of them ahead of it. Activity calls are given as the source filed them. The calls are words filed in the database; no cut-off is given here.

Legend:
[1] = Cmax in male Sprague-Dawley rat at 5 mg/kg, po measured for 36 hrs by LC-MS/MS analysis; format: ADME, organism-based; set-up: route oral, time 36 hrs, dose 5 mg/kg; settings: in vivo
[2] = Cmax in female Sprague-Dawley rat at 0.5 mg/kg, iv measured for 36 hrs by LC-MS/MS analysis; format: ADME, organism-based; set-up: route intravenous, time 36 hrs, dose 0.5 mg/kg; settings: in vivo
[3] = Clearance in male Sprague-Dawley rat at 0.5 mg/kg, iv measured for 36 hrs by LC-MS/MS analysis; format: ADME, organism-based; settings: in vivo
[4] = MRT(0 to t) in male Sprague-Dawley rat at 5 mg/kg, po measured for 36 hrs by LC-MS/MS analysis; format: ADME, organism-based; settings: in vivo
Procedure, shortened: (§1)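 Sprague-Dawley rats (200–220 g), three males and three females per route group. Dosed 5 mg/kg orally or 0.5 mg/kg IV as a solution in DMSO/T-80/H2O (1:5:94 by volume). Heparinized blood was drawn from 5 min to 36 h after IV and 1–36 h after oral dosing. Plasma was protein-precipitated with methanol (2% HCl) plus carbamazepine internal standard and assayed by LC-MS/MS. Parameters were taken from concentration-time data; n = 3 per sex, mean ± SD.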

[5] = Half life in male Sprague-Dawley rat at 0.5 mg/kg, iv measured for 36 hrs by LC-MS/MS analysis; format: ADME, organism-based; settings: in vivo
[6] = AUC (0 to t) in female Sprague-Dawley rat at 5 mg/kg, po measured for 36 hrs by LC-MS/MS analysis; format: ADME, organism-based; set-up: dose 5 mg/kg, time 36 hrs; settings: in vivo
Procedure, shortened: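 Sprague-Dawley rats (200–220 g), three per sex per route, were dosed at 0.5 mg/kg IV or 5 mg/kg PO in DMSO/Tween-80/water (1:5:94). Heparinized blood was drawn from 5 min to 36 h after IV dosing and from 1 h to 36 h after oral dosing. Plasma was deproteinized with methanol (2% HCl) plus carbamazepine internal standard, measured by LC-MS/MS, and reported as mean ± SD.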

[7] = Cmax in female Sprague-Dawley rat at 5 mg/kg, po measured for 36 hrs by LC-MS/MS analysis; format: ADME, organism-based; set-up: route oral, time 36 hrs, dose 5 mg/kg; settings: in vivo
[8] = Oral bioavailability in male Sprague-Dawley rat at 5 mg/kg measured for 36 hrs by LC-MS/MS analysis; format: ADME, organism-based; settings: in vivo; procedure, shortened: as §1
[9] = Oral bioavailability in female Sprague-Dawley rat at 5 mg/kg measured for 36 hrs by LC-MS/MS analysis; format: ADME, organism-based; settings: in vivo; procedure, shortened: as §1
Mus musculus = test: Antitumour activity against FVB/N mammary tumor MMTV-PyMT mouse model assessed as inhibition of tumour growth at 3 mg/kg, po administered daily for 14 days; format: functional, organism-based; settings: time 14.0 day
Procedure, shortened: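 Female MMTV-PyMT transgenic mice (FVB/N background), 12 weeks old, randomized n = 6 per group; daily oral gavage 3 mg/kg for 14 days. Dosing solution: DMSO stock diluted in normal saline with 5.0% (V/V) Tween-80 to 3 mg/mL. Tumours weighed at end; mean ± SD, Student's t-test versus untreated controls.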

HCT-116 [10] = test: Induction of apoptosis in human HCT-116 cells assessed as PARP cleavage at 0.5 uM measured after 6 hrs by western blot assay; format: functional, cell-based
Procedure, shortened: (§2)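 Cells exposed to 0.5 µM for 6 h. Lysates resolved by SDS-PAGE and blotted to PVDF, blocked in 5% milk/TBST, probed with primary antibodies at 1:1000, ECL detection. Apoptosis scored as the densitometric ratio of cleaved PARP band to intact PARP band; mean ± SD, n = 3.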

MEF = test: Induction of apoptosis in wild type mouse MEF cells assessed as PARP cleavage at 0.5 uM measured after 6 hrs by western blot assay; format: functional, cell-based
Procedure, shortened: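 Wild-type, Nur77−/− or Bcl-2−/− mouse embryonic fibroblasts grown in DMEM with 10% FBS and treated with 0.5 µM for 6 h. PARP cleavage detected by western blot, primary antibodies at 1:1000, ECL.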

[11] = Selectivity index, ratio of IC50 for human NCM460 cells to IC50 for human HCT-116 cells; format: toxicity; settings: NCM460 cells versus HCT-116 cells, read-out: Ratio IC50
[12] = AUC (0 to t) in male/female Sprague-Dawley rat at 5 mg/kg, po measured for 36 hrs by LC-MS/MS analysis; format: ADME, organism-based; set-up: dose 5 mg/kg, time 36 hrs; settings: both, in vivo
Procedure, shortened: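 Four Sprague-Dawley rats per route (2 male, 2 female; 200–220 g) received 0.5 mg/kg IV or 5 mg/kg PO in DMSO/Tween-80/water (1:5:94). Heparinized blood was taken at 5 min–36 h after IV dosing and at 0.5, 1, 3, 4, 6, 8, 10, 12, 24 and 36 h after oral dosing. Methanol (2% HCl) precipitation with carbamazepine internal standard preceded LC-MS/MS; values are mean ± SD.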

[13] = target: T1, Nuclear receptor subfamily 4immunitygroup A member 1 (Homo sapiens, UniProt P22736); test: Modulation of GFP-Nur77-LBD (unknown origin) transfected in human HEK293T cells co-transfected with Flag-tagged Bcl2 assessed as interaction of Nur77 with Bcl2 in mitochondria at 0.5 uM measured after 2 hrs by confocal microscopy; settings: filed as modulator
T1 sequence (P22736 whole entry, the tested form may be a part): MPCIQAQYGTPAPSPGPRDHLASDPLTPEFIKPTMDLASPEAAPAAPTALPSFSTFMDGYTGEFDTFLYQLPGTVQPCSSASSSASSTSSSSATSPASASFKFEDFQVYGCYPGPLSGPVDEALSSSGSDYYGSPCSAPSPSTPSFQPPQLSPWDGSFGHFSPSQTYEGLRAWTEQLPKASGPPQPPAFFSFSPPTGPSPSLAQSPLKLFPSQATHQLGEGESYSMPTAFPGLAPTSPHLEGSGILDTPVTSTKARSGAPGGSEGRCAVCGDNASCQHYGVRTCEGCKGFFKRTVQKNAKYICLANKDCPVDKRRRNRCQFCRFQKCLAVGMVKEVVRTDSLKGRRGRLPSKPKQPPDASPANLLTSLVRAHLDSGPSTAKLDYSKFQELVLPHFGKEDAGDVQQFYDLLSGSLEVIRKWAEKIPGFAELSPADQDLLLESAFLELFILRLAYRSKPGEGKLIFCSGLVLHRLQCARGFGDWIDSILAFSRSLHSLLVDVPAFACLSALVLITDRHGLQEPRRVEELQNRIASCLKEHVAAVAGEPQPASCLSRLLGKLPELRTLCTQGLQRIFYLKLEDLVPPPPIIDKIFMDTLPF
Procedure, shortened: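 HEK293T cells were lipofectamine-cotransfected with Flag-Bcl-2 and GFP-Nur77 or GFP-Nur77-LBD, then given 0.5 μM compound for 2 h. Cells were fixed in 4% paraformaldehyde, permeabilised with 0.1% Triton X-100, blocked in 1% BSA and stained with anti-Flag plus DAPI. Mitochondrial colocalisation with Bcl-2 was read by confocal microscopy.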

HCT-116 [14] = test: Induction of apoptosis in human HCT-116 cells assessed as PARP cleavage at 0.5 uM measured after 6 hrs by western blot assay relative to Di(1H-indol-3-yl)(4-(trifluoromethyl)phenyl)methylium methanesulfonate; format: functional
Procedure, shortened: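 HCT116 cells grown in RPMI-1640 with 10% FBS, exposed to 0.5 μM compound for 6 h. Lysates run on SDS-PAGE and blotted for PARP and cleaved PARP (primary antibodies 1:1000, ECL detection). The cleaved-PARP/PARP band intensity ratio was expressed relative to the reference compound set to 1. Mean ± SD, n = 3.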

SW-620 = test: Induction of apoptosis in human SW-620 cells assessed as viable cells at 0.5 uM measured after 6 hrs by Annexin V-FITC/PI staining based flow cytometry method (reference value: 98.37%); format: functional; settings: read-out: Activity
Procedure, shortened: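 Cells seeded at 1×10^6 per well and treated with 0.5 µM for 6 h. Floating and adherent cells pooled, stained with Annexin V-FITC for 10 min and propidium iodide for 5 min, then analysed immediately by flow cytometry in FITC and PC5.5 channels. Mean ± SD, n = 3.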

[15] = Cmax in male/female Sprague-Dawley rat at 0.5 mg/kg, iv measured for 36 hrs by LC-MS/MS analysis; format: ADME, organism-based; set-up: route intravenous, dose 0.5 mg/kg, time 36 hrs; settings: both, in vivo
BT-549 = test: Induction of apoptosis in human BT-549 cells assessed as PARP cleavage at 0.5 uM measured after 6 hrs by western blot assay; format: functional, cell-based; procedure, shortened: as §2
[16] = Selectivity index, ratio of IC50 for human MCF-10A cells to IC50 for human BT-549 cells
[17] = target: T1, Nuclear receptor subfamily 4immunitygroup A member 1; test: Modulation of Myc-Nur77-LBD (unknown origin) transfected in human HEK293T cells assessed as induction of Myc-Nur77 mitochondrial targeting by measuring increase in Myc-Nur77 accumulation in mitochondria at 0.5 uM measured after 2 hrs by Mito-tracker dye based confocal microscopy method; settings: filed as modulator
Procedure, shortened: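 HEK293T cells transfected with Myc-Nur77-LBD were given 0.5 μM compound for 2 h, stained with Mito-Tracker and immunostained. Nur77 mitochondrial localisation was visualised by confocal microscopy.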

- Cmax [1]: 143 ng/mL
- Cmax [2]: 1640 ng/mL
- clearance [3]: 7.5 mL/min/kg
- MRT last at 36 h [4]: 12.3 h
- half-life [5]: 4.05 h
- AUC(0-t) at 36 h [6]: 3950 ng·h/mL
- Cmax [7]: 203 ng/mL
- bioavailability [8]: 20.1%
- bioavailability [9]: 22.8%
Compound: CS(=O)(=O)[O-].FC(F)(F)c1ccc([C+](c2c[nH]c3ccccc23)c2c[nH]c3ccccc23)cc1

- AUC(0-t) at 36 h [12]: 734 ng·h/mL
- Activity [13]: Active
- Cmax [15]: 561 ng/mL
- Activity [17]: Active
Compound: CS(=O)(=O)[O-].Cn1cc([C+](c2ccc(C(F)(F)F)cc2)c2c[nH]c3ccccc23)c2ccccc21
- Activity (Mus musculus): Active
- Activity (HCT-116 [10]): Active
- Activity (MEF): Active
- selectivity ratio [11]: 50
- fold change (FC) (HCT-116 [14]): 13.54
- viability at 0.5 µM (SW-620): 7.08%
- Activity (BT-549): Active
- Ratio IC50 [16]: 40
